Results published in ChEMBL document CHEMBL1122117, “Pyridazinones. 1. Synthesis and antisecretory and antiulcer activities of thio amide derivatives” (1982).

Experiments:
[1] = system: Rattus norvegicus; assay: Effective dose required for gastric antisecretory activity in the pylorus-ligated rat after intraduodenal administration.; assay type: functional; details: Stomach
Outline: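 Pylorus ligated under ether in fasted rats, six per group. Test agents were given intraduodenally at several dose levels in 1% carboxymethylcellulose, with a vehicle control group. After 7 h the gastric juice volume was measured and titrated with 0.1 N NaOH to pH 3.0 for free acid, as hourly output per rat. ED50 was calculated.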

[2] = system: Rattus norvegicus; assay: Inhibition of gastric antisecretory activity in the pylorus-ligated rat at a dose of 100 mg/kg administered intraduodenally; assay type: functional; details: Stomach, route intraduodenal
Outline: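 Shay pylorus-ligated rats, fasted, six per group, ligated under ether. A single intraduodenal dose of 100 mg/kg was given in 1% carboxymethylcellulose, against a vehicle control. The stomach was removed 7 h later, juice volume measured, and free acid titrated with 0.1 N NaOH to pH 3.0 as hourly output. Results are given as percent inhibition versus control.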

[3] = system: Rattus norvegicus; assay: Antiulcer activity in male Wistar rats for 50% inhibition of stress induced gastric lesions after peroral administration.; assay type: functional; details: Stomach, po
Outline: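 Stress ulcer model. Male Wistar rats of 200–220 g, ten per group, were dosed orally, then immobilized in a stress cage and immersed in a water bath. The stomach was removed 7 h later and summed lesion lengths gave the ulcer index (mm). ED50 by Litchfield–Wilcoxon.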

[4] = organism: Rattus norvegicus; assay: animal or person; details: Stomach, intraduodenal
[5] = system: Rattus norvegicus; assay: Antiulcer activity as dose required to inhibit 50% gastric juice secretions in male Wistar rats after intraduodenally administration.; assay type: functional; details: intraduodenal
[6] = system: Rattus norvegicus; assay: Antiulcer activity in male Donry rat for 50% inhibition of aspirin induced gastric lesions after intraduodenal administration.; assay type: functional; details: Stomach
Outline: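 Aspirin ulcer model. Male Donryu rats of 200–220 g were food-deprived 24 h, ten per group, pylorus-ligated, then dosed intraduodenally. Ten min later they received oral aspirin 100 mg/kg in 1% carboxymethylcellulose. At 7 h the summed lengths of glandular lesions gave the ulcer index (mm). ED50 by Litchfield–Wilcoxon.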

| SMILES | ED50 [1] | inhibition in vivo at 100 mg/kg [2] | ED50 [3] | ED50 [4] | ED50 [5] | ED50 [6] |
| --- | --- | --- | --- | --- | --- | --- |
| N=C(S)CCn1nc(-c2ccccc2)ccc1=S | 73.4 mg/kg | 62.3% |  |  |  |  |
| CCOC(=O)CCn1nc(-c2ccccc2)ccc1=O |  | 6.3% |  |  |  |  |
| NC(=O)CCn1nc(-c2ccccc2)ccc1=O |  | -2.8% |  |  |  |  |
| N=C(S)CCn1ncc2ccccc2c1=O | 90.1 mg/kg | 58.3% |  |  |  |  |
| Cc1ccc(=O)n(CCCCCCC(=N)S)n1 | > 100 mg/kg | 29.5% |  |  |  |  |
| CN/C(=N\CCSCc1nc[nH]c1C)NC#N [CIMETIDINE] |  |  | 43.2 mg/kg | > 100 mg/kg |  |  |
| Cc1ccc(=O)n(CC(C)C(=N)S)n1 (centres undefined) | > 100 mg/kg | 30.2% |  |  |  |  |
| CC(CN1N=C(c2ccccc2)CCC1=O)C(=N)S (centres undefined) |  | 28.2% |  |  |  |  |
| N=C(S)CCn1nc2c(cc1=O)CCc1ccccc1-2 |  | 1.6% |  |  |  |  |
| Cc1ccc(-c2ccc(=O)n(CCC(=N)S)n2)cc1 |  | 18.2% |  |  |  |  |
| Cc1ccc(=O)n(CCCCC(=N)S)n1 | > 100 mg/kg | 29.5% |  |  |  |  |
| Cc1ccc(=O)n(C(C)CC(=N)S)n1 (centres undefined) | > 100 mg/kg | 32.5% |  |  |  |  |
| N=C(S)CCCCCCN1N=C(c2ccccc2)CCC1=O | 58.8 mg/kg | 68.3% | 23 mg/kg |  | 24.8 mg/kg | 72.3 mg/kg |
| COc1ccc2cc(-c3ccc(=O)n(CCC(=N)S)n3)ccc2c1 | 100 mg/kg | 48.9% |  |  |  |  |
| N=C(S)CCn1ncccc1=S | 100 mg/kg | 50% |  |  |  |  |
| CN(C)C(=S)CCn1nc(-c2ccccc2)ccc1=O |  | 46% |  |  |  |  |
| CN(C)C(=S)CCCCCn1nc(-c2ccccc2)ccc1=O | 100 mg/kg | 58.2% |  |  |  |  |
| C/N=C(\S)C(C)Cn1ncccc1=O (centres undefined) | 100 mg/kg | 50.2% | > 50 mg/kg |  | 40 mg/kg | 68.5 mg/kg |
| N=C(S)CCCCCN1N=C(c2ccccc2)CCC1=O | 100 mg/kg | 48.5% |  |  |  |  |
| CC1=NN(C(C)CC(=N)S)C(=O)CC1 (centres undefined) |  | 17.4% |  |  |  |  |
| CC/N=C(\S)CCn1nc(-c2ccccc2)ccc1=O | 100 mg/kg | 50.3% |  |  |  |  |
| O=c1cccnn1CCC(=S)N1CCCC1 | > 100 mg/kg | 29.7% |  |  |  |  |

| SMILES | ED50 [1] | inhibition in vivo at 100 mg/kg [2] | ED50 [3] | ED50 [4] | ED50 [5] | ED50 [6] |
| --- | --- | --- | --- | --- | --- | --- |
| CC(Cn1ncccc1=S)C(=N)S (centres undefined) |  | -1% |  |  |  |  |
| CC(CC(=N)S)n1nc(-c2ccccc2)ccc1=O (centres undefined) |  | 15.5% |  |  |  |  |
| N=C(S)CCn1ncccc1=O | > 100 mg/kg | 28.8% |  |  |  |  |
| N=C(S)CCCCCn1nc(-c2ccccc2)ccc1=O | 23.3 mg/kg | 91.4% | 10.2 mg/kg |  | 9.2 mg/kg | 18.2 mg/kg |
| O=C(O)CCn1nc(-c2ccccc2)ccc1=O |  | 26.1% |  |  |  |  |
| N=C(S)CCCCCCn1nc(-c2ccccc2)ccc1=O | > 100 mg/kg | 33.9% |  |  |  |  |
| CC(Cn1ncccc1=O)C(=N)S (centres undefined) | > 100 mg/kg | 40.3% |  |  |  |  |
| CNC(=O)CCn1nc(-c2ccccc2)ccc1=O |  | 3.5% |  |  |  |  |
| C/N=C(/S)CCCCCn1nc(-c2ccccc2)ccc1=O | 25.2 mg/kg | 92.3% | 18.3 mg/kg |  | 15 mg/kg | 45.5 mg/kg |
| O=c1ccc(-c2ccccc2)nn1CCC(=S)N1CCCC1 | > 100 mg/kg | 38.2% |  |  |  |  |
| CC(Cn1nc(-c2ccccc2)ccc1=O)C(=N)S (centres undefined) | 28.1 mg/kg | 86.4% | 36.1 mg/kg |  | 18.2 mg/kg | 35 mg/kg |
| N#CCCn1nc(-c2ccccc2)ccc1=O |  | 10.1% |  |  |  |  |
| Cc1ccc(=O)n(CCCCCC(=N)S)n1 | > 100 mg/kg | 36.6% |  |  |  |  |
| N=C(S)CCn1nc(-c2ccc(Cl)c(Cl)c2)ccc1=O | 78.1 mg/kg | 55.8% |  |  |  |  |
| CC1=NN(CC(C)C(=N)S)C(=O)CC1 (centres undefined) |  | 15.6% |  |  |  |  |
| N=C(S)Cn1nc(-c2ccccc2)ccc1=O |  | 5.5% |  |  |  |  |
| Cc1ccc(=O)n(CCCC(=N)S)n1 | > 100 mg/kg | 36.3% |  |  |  |  |
| Cc1ccc(=O)n(CCC(N)=O)n1 |  | -2.9% |  |  |  |  |
| N=C(S)CCCCN1N=C(c2ccccc2)CCC1=O | 100 mg/kg | 50.2% |  |  |  |  |
| C/N=C(\S)CCn1nc(-c2ccccc2)ccc1=O | 58.5 mg/kg | 68.2% | 28.3 mg/kg |  | 50.1 mg/kg | 66.3 mg/kg |
| N=C(S)CCCCn1nc(-c2ccccc2)ccc1=O | > 100 mg/kg | 33.8% |  |  |  |  |
| N=C(S)CCCN1N=C(c2ccccc2)CCC1=O | 100 mg/kg | 50.3% |  |  |  |  |

| SMILES | ED50 [1] | inhibition in vivo at 100 mg/kg [2] | ED50 [3] | ED50 [4] | ED50 [5] | ED50 [6] |
| --- | --- | --- | --- | --- | --- | --- |
| N=C(S)CCn1nc(-c2ccccc2)ccc1=O | 87.3 mg/kg | 53.7% | 34.5 mg/kg |  | 23.2 mg/kg | 53.5 mg/kg |
| CC(CC(=N)S)n1ncccc1=O (centres undefined) | > 100 mg/kg | 38.8% |  |  |  |  |
| N=C(S)CCn1nc(-c2ccccc2)c2ccccc2c1=O | 66.5 mg/kg | 73.3% |  |  |  |  |
| Cc1ccc(=S)n(CCC(=N)S)n1 | 100 mg/kg | 48.5% |  |  |  |  |
| N=C(S)CCn1nc(-c2cccs2)ccc1=O | 100 mg/kg | 50.2% |  |  |  |  |
| Cc1ccc(=O)n(CCC(=N)S)n1 | 43.2 mg/kg | 73.9% | > 50 mg/kg |  | 51.3 mg/kg | > 100 mg/kg |
| Cc1cc(-c2ccccc2)nn(CCC(=N)S)c1=O | 66.7 mg/kg | 60.2% | > 50 mg/kg |  | 32 mg/kg | 73.1 mg/kg |
| Cc1ccc(=O)n(CC(=N)S)n1 | > 100 mg/kg | 31.5% |  |  |  |  |
| N=C(S)CCN1N=C(c2ccccc2)CCC1=O | > 100 mg/kg | 38.2% |  |  |  |  |
| C/N=C(\S)CCn1ncccc1=O | > 100 mg/kg | 30.7% |  |  |  |  |
| CC(CC(=N)S)N1N=C(c2ccccc2)CCC1=O (centres undefined) |  | 9.2% |  |  |  |  |
| Cc1cc(=O)n(CCC(=N)S)nc1-c1ccccc1 | > 100 mg/kg | 32% |  |  |  |  |
| N=C(S)CCn1nc(-c2ccc(Cl)cc2)ccc1=O | > 100 mg/kg | 42.5% |  |  |  |  |
| N=C(S)CCCn1nc(-c2ccccc2)ccc1=O | 31.9 mg/kg | 75.6% | 10.5 mg/kg |  | 15.5 mg/kg | 38 mg/kg |
| N=C(S)CCn1[nH]c(=O)ccc1=O |  | -13.4% |  |  |  |  |
| COc1ccc(-c2ccc(=O)n(CCC(=N)S)n2)cc1 | > 100 mg/kg | 20.7% |  |  |  |  |
| N=C(S)CCN1N=C(c2cccs2)CCC1=O | 77.3 mg/kg | 58.5% |  |  |  |  |
| C/N=C(\S)CC(C)n1ncccc1=O (centres undefined) | > 100 mg/kg | 42.7% |  |  |  |  |
| N=C(S)CCN1N=C(c2ccc(Cl)cc2)CCC1=O | > 100 mg/kg | 43.1% |  |  |  |  |
| Cc1ccc(=O)n(CCC#N)n1 |  | -0.2% |  |  |  |  |
| N=C(S)CCN1N=C(c2ccc(Cl)c(Cl)c2)CCC1=O | > 100 mg/kg | 47.2% |  |  |  |  |
| CC1=NN(CCC(=N)S)C(=O)CC1 | > 100 mg/kg | 34.8% |  |  |  |  |
